# Measured values pooled from the literature.
# Compare with care: the assays were run in different laboratories.
# Target: TGF-beta receptor type-2 (TGFBR2, Homo sapiens, UniProt P37173)
SMILES,effect on,action,technique,tested at,quantity,result
Cc1nc(C2CCN(C(=O)c3ccc(OC(F)(F)F)cc3N)CC2)c2ncc(N3CCN(C)CC3)cc2n1,cell-free assay,,competition with immobilised ligand,1 µM,remaining binding,93%
O=C(Nc1cnn(-c2csc(C(=O)NC3COC3)c2)c1)Nc1c(F)cccc1Cl,enzyme activity,inhibitor,,5 µM,remaining activity,82.6%
COc1cc2c(N3CCN(C(=O)Nc4ccc(OC(C)C)cc4)CC3)ncnc2cc1OCCCN1CCCCC1,cell-free assay,,,0.5 µM,remaining signal,102%
CC(C)(C)c1nc2c(s1)c1nc(N)ncc1c1ccc(NS(=O)(=O)c3c(F)cccc3F)c(F)c12,enzyme activity,inhibitor,radiometric,1 µM,remaining activity,81%
CC(C)(O)[C@H]1CC[C@H](Nc2ccc3ncc(-c4cccc(C(F)(F)F)c4)n3n2)CC1,enzyme activity,inhibitor,,1 µM,remaining activity,73.8%
Cc1nc(N2CC[C@@H](O)C2)ncc1-c1cc(C(F)(F)F)cc2[nH]ncc12,cell-free assay,,competition with immobilised ligand,1 µM,remaining binding,99%
O=C1NC(=O)c2cc(Nc3ccc(F)cc3)c(Nc3ccc(F)cc3)cc21,cell-free assay,,,0.5 µM,remaining signal,85.2%
CNCc1ccccc1-c1csc([C@@H](C)Nc2nc(C)nc3cc(OC)c(OC)cc23)c1,cell-free assay,,competition with immobilised ligand,1 µM,remaining binding,91%
COc1cc(Cl)c(C(=O)N[C@@H](CN[C@H]2CC[C@@H](N)CC2)Cc2ccc(C#N)cc2)cc1-c1ccc(CN[C@H](C)c2ccc(C)cc2)o1,enzyme activity,inhibitor,,1 µM,remaining activity,94%
CNC(=O)c1cc(Oc2ccc(NC(=O)Nc3ccc(Cl)c(C(F)(F)F)c3)cc2)ccn1,cell-free assay,,,0.5 µM,remaining signal,99.9%
CCC(=O)N[C@@H]1CC[C@H](C(=O)N(C)c2ccc(-c3nc4ccccc4o3)cc2)C1,cell-free assay,,competition with immobilised ligand,1 µM,remaining binding,100%
Cc1sc(C(=O)NC2COC2)cc1-n1cc(NC(=O)Nc2c(F)cccc2Cl)cn1,enzyme activity,inhibitor,,10 µM,remaining activity,86.8%
